{"source": "ChEMBL document CHEMBL1914413", "about": "“Using the pER8:GUS reporter system to screen for phytoestrogens from Caesalpinia sappan” (J Nat Prod, 2011)", "key": {"[1]": {"test_system": "Ca9-22", "experiment": "Cytotoxicity against human Ca9-22 cells after 3 days by MTT assay", "type": "functional, cell-based", "conditions": "for IC50: Ca9-22, 72 h"}, "[2]": {"test_system": "Arabidopsis thaliana", "experiment": "Estrogenic activity in transgenic Arabidopsis thaliana transfected with pER8:GUS plasmid assessed as beta-glucuronidase expression after 48 hrs using 4-methylumbelliferyl-beta-D-glucuronide by fluorometric assay", "type": "functional", "summary_of_the_method": "(§1)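 Transgenic Arabidopsis pER8:GUS plants are incubated with or without test compound. GUS expression is quantified by fluorometric assay. 17β-Estradiol is the positive control, run over 0.01–100 μM.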"}, "[3]": {"test_system": "MCF7", "experiment": "Cytotoxicity against human MCF7 cells after 3 days by MTT assay", "type": "functional, cell-based"}, "[4]": {"experiment": "(§2) Cytotoxicity against human Hep3B cells after 3 days by MTT assay", "type": "functional, cell-based, Hep 3B2", "conditions": "72 h"}, "[5]": {"test_system": "MDA-MB-231", "experiment": "Cytotoxicity against human MDA-MB-231 cells after 3 days by MTT assay", "type": "functional, cell-based"}, "[6]": {"test_system": "MCF7", "experiment": "Estrogenic activity in human ER-positive MCF7 cells assessed as secreted alkaline phosphatase activity at 20 uM after 48 hrs by phospha-light reporter chemiluminescence assay", "type": "functional, cell-based"}, "[7]": {"test_system": "A549", "experiment": "Cytotoxicity against human A549 cells after 3 days by MTT assay", "type": "functional, cell-based", "conditions": "for IC50: A549, 72 h"}, "[8]": {"test_system": "HepG2", "experiment": "Cytotoxicity against human HepG2 cells after 3 days by MTT assay", "type": "functional, cell-based"}, "[9]": {"test_system": "Arabidopsis thaliana", "experiment": "Estrogenic activity in transgenic Arabidopsis thaliana transfected with pER8:GUS plasmid assessed as beta-glucuronidase expression at 500 uM after 48 hrs using 4-methylumbelliferyl-beta-D-glucuronide by fluorometric assay", "type": "functional, organism-based", "summary_of_the_method": "as §1"}, "[10]": {"test_system": "Hep 3B2", "experiment": "as §2", "type": "functional, cell-based"}, "[11]": {"test_system": "Arabidopsis thaliana", "experiment": "Estrogenic activity in transgenic Arabidopsis thaliana transfected with pER8:GUS plasmid assessed as beta-glucuronidase expression at 150 to 280 uM after 48 hrs using 4-methylumbelliferyl-beta-D-glucuronide by fluorometric assay", "type": "functional, organism-based", "summary_of_the_method": "as §1"}, "[12]": {"test_system": "MCF7", "experiment": "Antiestrogenic activity in human ER-positive MCF7 cells assessed as inhibition of 17beta estradiol-induced secreted alkaline phosphatase activity at 20 nM after 48 hrs by phospha-light reporter chemiluminescence assay", "type": "functional, cell-based"}, "[13]": {"test_system": "MCF7", "experiment": "Estrogenic activity in human ER-positive MCF7 cells assessed as secreted alkaline phosphatase activity at 0.01 nM after 48 hrs by phospha-light reporter chemiluminescence assay", "type": "functional, cell-based"}, "[14]": {"test_system": "MCF7", "experiment": "Antiestrogenic activity in human ER-positive MCF7 cells assessed as inhibition of 17beta estradiol-induced secreted alkaline phosphatase activity at 1 to 20 uM after 48 hrs by phospha-light reporter chemiluminescence assay", "type": "functional, cell-based"}, "[15]": {"test_system": "MCF7", "experiment": "Antiestrogenic activity in human ER-positive MCF7 cells assessed as inhibition of 17beta estradiol-induced cell proliferation at 1 to 20 uM after 48 hrs by MTT assay", "type": "functional, cell-based"}, "[16]": {"test_system": "MCF7", "experiment": "Antiestrogenic activity in human ER-positive MCF7 cells assessed as inhibition of 17beta estradiol-induced secreted alkaline phosphatase activity at 2 nM after 48 hrs by phospha-light reporter chemiluminescence assay", "type": "functional, cell-based"}, "[17]": {"test_system": "MCF7", "experiment": "Estrogenic activity in human ER-positive MCF7 cells assessed as secreted alkaline phosphatase activity after 48 hrs by phospha-light reporter chemiluminescence assay", "type": "functional, cell-based"}}, "note": "The source made the active and inactive calls. The rule behind the calls is not given here.", "data": [{"compound": "COc1cc(O)ccc1C(=O)/C=C/c1ccc(O)cc1", "values": [{"measurement": "IC50", "setting": "[1]", "value": 57.6, "unit": "µM"}, {"measurement": "MAC", "setting": "[2]", "value": 2.8, "unit": "µM"}, {"measurement": "IC50", "setting": "[3]; MCF7, 72 h", "value": 51.4, "unit": "µM"}, {"measurement": "IC50", "setting": "[4]", "value": 17.9, "unit": "µM"}, {"measurement": "IC50", "setting": "[5]; MDA-MB-231, 72 h", "value": 44.4, "unit": "µM"}, {"measurement": "Activity", "setting": "[6]", "value": "Active"}, {"measurement": "IC50", "setting": "[7]", "value": 32.6, "unit": "µM"}, {"measurement": "IC50", "setting": "[8]; HepG2, 72 h", "value": 7.37, "unit": "µM"}]}, {"compound": "Oc1ccc(C[C@@]2(O)COc3cc(O)ccc3[C@H]2O)cc1", "values": [{"measurement": "Activity", "setting": "[1]", "value": "inactive"}, {"measurement": "Activity", "setting": "[9]", "value": "Active"}, {"measurement": "Activity", "setting": "[3]", "value": "inactive"}, {"measurement": "Activity", "setting": "[10]", "value": "inactive"}, {"measurement": "Activity", "setting": "[5]", "value": "inactive"}, {"measurement": "Activity", "setting": "[11]", "value": "inactive"}, {"measurement": "Activity", "setting": "[7]", "value": "inactive"}, {"measurement": "Activity", "setting": "[8]", "value": "inactive"}]}, {"compound": "CC/C(=C(\\c1ccccc1)c1ccc(OCCN(C)C)cc1)c1ccccc1", "values": [{"measurement": "inhibition", "setting": "[12]", "value": "Active"}]}, {"compound": "O=C1c2ccc(O)cc2OC[C@@H]1O", "values": [{"measurement": "IC50", "setting": "[1]", "value": 62.2, "unit": "µM"}, {"measurement": "Activity", "setting": "[9]", "value": "Active"}, {"measurement": "Activity", "setting": "[3]", "value": "inactive"}, {"measurement": "IC50", "setting": "[4]", "value": 47.2, "unit": "µM"}, {"measurement": "Activity", "setting": "[5]", "value": "inactive"}, {"measurement": "Activity", "setting": "[11]", "value": "inactive"}, {"measurement": "Activity", "setting": "[6]", "value": "inactive"}, {"measurement": "IC50", "setting": "[7]", "value": 80.7, "unit": "µM"}, {"measurement": "Activity", "setting": "[8]", "value": "inactive"}]}, {"compound": "O=c1c(O)coc2cc(O)ccc12", "values": [{"measurement": "Activity", "setting": "[1]", "value": "inactive"}, {"measurement": "MAC", "setting": "[2]", "value": 8.8, "unit": "µM"}, {"measurement": "Activity", "setting": "[3]", "value": "inactive"}, {"measurement": "Activity", "setting": "[10]", "value": "inactive"}, {"measurement": "Activity", "setting": "[5]", "value": "inactive"}, {"measurement": "Activity", "setting": "[6]", "value": "Active"}, {"measurement": "Activity", "setting": "[7]", "value": "inactive"}, {"measurement": "Activity", "setting": "[8]", "value": "inactive"}]}, {"compound": "C[C@]12CC[C@@H]3c4ccc(O)cc4CC[C@H]3[C@@H]1CC[C@@H]2O", "values": [{"measurement": "Activity", "setting": "[2]", "value": "Dose-dependent effect"}, {"measurement": "Activity", "setting": "[13]", "value": "Active"}]}, {"compound": "Oc1ccc(C[C@@]2(O)COc3cc(O)ccc3[C@@H]2O)cc1", "values": [{"measurement": "Activity", "setting": "[1]", "value": "inactive"}, {"measurement": "Activity", "setting": "[9]", "value": "Active"}, {"measurement": "Activity", "setting": "[3]", "value": "inactive"}, {"measurement": "Activity", "setting": "[10]", "value": "inactive"}, {"measurement": "Activity", "setting": "[5]", "value": "inactive"}, {"measurement": "Activity", "setting": "[11]", "value": "inactive"}, {"measurement": "Activity", "setting": "[7]", "value": "inactive"}, {"measurement": "Activity", "setting": "[8]", "value": "inactive"}]}, {"compound": "O=C1C=C2CC3(O)COc4cc(O)ccc4C3=C2C=C1O", "note": "(configuration not stated) [BRAZILEIN]", "values": [{"measurement": "inhibition", "setting": "[14]", "value": "Active"}, {"measurement": "Activity", "setting": "[9]", "value": "Active"}, {"measurement": "IC50", "setting": "[4]", "value": 12, "unit": "µM"}, {"measurement": "Activity", "setting": "[11]", "value": "inactive"}, {"measurement": "Activity", "setting": "[6]", "value": "inactive"}, {"measurement": "inhibition", "setting": "[15]", "value": "Active"}]}, {"compound": "O=C(c1ccc(OCCN2CCCCC2)cc1)c1c(-c2ccc(O)cc2)sc2cc(O)ccc12", "values": [{"measurement": "inhibition", "setting": "[16]", "value": "Active"}]}, {"compound": "O=C1c2ccc(O)cc2OC[C@]1(O)Cc1ccc(O)cc1", "values": [{"measurement": "Activity", "setting": "[1]", "value": "inactive"}, {"measurement": "MAC", "setting": "[2]", "value": 10.9, "unit": "µM"}, {"measurement": "Activity", "setting": "[3]", "value": "inactive"}, {"measurement": "Activity", "setting": "[10]", "value": "inactive"}, {"measurement": "Activity", "setting": "[5]", "value": "inactive"}, {"measurement": "Activity", "setting": "[6]", "value": "Active"}, {"measurement": "Activity", "setting": "[17]", "value": "Dose-dependent effect"}, {"measurement": "Activity", "setting": "[7]", "value": "inactive"}, {"measurement": "Activity", "setting": "[8]", "value": "inactive"}]}, {"compound": "CC1(C)O[C@H]2c3ccc(O)cc3OC[C@@]2(Cc2ccc(O)c(O)c2)O1", "values": [{"measurement": "Activity", "setting": "[1]", "value": "inactive"}, {"measurement": "Activity", "setting": "[9]", "value": "Active"}, {"measurement": "Activity", "setting": "[3]", "value": "inactive"}, {"measurement": "Activity", "setting": "[10]", "value": "inactive"}, {"measurement": "Activity", "setting": "[5]", "value": "inactive"}, {"measurement": "Activity", "setting": "[11]", "value": "inactive"}, {"measurement": "Activity", "setting": "[6]", "value": "Active"}, {"measurement": "Activity", "setting": "[7]", "value": "inactive"}, {"measurement": "Activity", "setting": "[8]", "value": "inactive"}]}, {"compound": "COc1cccc2c1C(=O)c1c(O)c3c(c(O)c1C2=O)C[C@@](O)(C(=O)CO)C[C@@H]3O[C@H]1C[C@H](N)[C@H](O)[C@H](C)O1", "note": "[DOXORUBICIN]", "values": [{"measurement": "IC50", "setting": "[4]", "value": 1.03, "unit": "µM"}]}, {"compound": "O=C1c2ccc(O)cc2OC[C@@H]1Cc1ccc(O)c(O)c1", "values": [{"measurement": "Activity", "setting": "[1]", "value": "inactive"}, {"measurement": "MAC", "setting": "[2]", "value": 2.7, "unit": "µM"}, {"measurement": "Activity", "setting": "[3]", "value": "inactive"}, {"measurement": "Activity", "setting": "[10]", "value": "inactive"}, {"measurement": "Activity", "setting": "[5]", "value": "inactive"}, {"measurement": "Activity", "setting": "[6]", "value": "Active"}, {"measurement": "Activity", "setting": "[17]", "value": "Dose-dependent effect"}, {"measurement": "Activity", "setting": "[7]", "value": "inactive"}, {"measurement": "Activity", "setting": "[8]", "value": "inactive"}]}, {"compound": "Oc1ccc2c(c1)OC[C@]1(O)Cc3cc(O)c(O)cc3[C@H]21", "note": "[BRAZILIN]", "values": [{"measurement": "inhibition", "setting": "[14]", "value": "Active"}, {"measurement": "Activity", "setting": "[9]", "value": "Active"}, {"measurement": "IC50", "setting": "[4]", "value": 15.9, "unit": "µM"}, {"measurement": "Activity", "setting": "[11]", "value": "inactive"}, {"measurement": "Activity", "setting": "[6]", "value": "inactive"}, {"measurement": "inhibition", "setting": "[15]", "value": "Active"}]}, {"compound": "O=c1c(-c2ccc(O)cc2)coc2cc(O)cc(O)c12", "values": [{"measurement": "inhibition", "setting": "[14]", "value": "Active"}, {"measurement": "Activity", "setting": "[17]", "value": "Dose-dependent effect"}]}]}
